Published values pooled from the literature.
pEC50, pIC50: −log10 of the molar value.
Observed: cell growth or viability

| SMILES | cell line | assay | setting | quantity | result |
| --- | --- | --- | --- | --- | --- |
| CN1CCN(C(=O)[C@H](CCCN[C@@H]2C[C@H]2c2ccc(F)cc2)NC(=O)c2ccc(-n3ccnn3)cc2)CC1 | TF-1a | resazurin | 96 h | pEC50 | 7.51 |
| COc1cccc2c1C(=O)c1c(O)c3c(c(O)c1C2=O)C[C@@](O)(C(=O)CO)C[C@@H]3O[C@H]1C[C@H](N)[C@H](O)[C@H](C)O1 | SUM159 | MTT | 48 h | IC90 | > 20 µM |
| CN(C)CC[C@@H](c1ccc(Cl)cc1)c1ccccn1 | FaDu |  | 72 h | pIC50 | < 4.70 |
| C[C@]12CC[C@@H]3c4ccc(O)cc4CC[C@H]3[C@@H]1CC[C@@H]2O | CAPAN-1 | ATP luminescence | 72 h | EC90 | 213 µM |
| CC(C)C[C@H](NC(=O)[C@H](Cc1ccccc1)NC(=O)c1cnccn1)B(O)O | SAOS-2 | ATP luminescence |  | pIC50 | 7.60 |
| C[C@H](Nc1ccc2c(c1)OCCn1cc(N3C(=O)OC[C@H]3C(F)F)nc1-2)C(N)=O | HCC1954 |  | 5 days | pEC50 | 6.97 |
| N[C@H]1CC[C@H](N[C@@H]2C[C@H]2c2ccccc2)CC1 | TF-1a | resazurin | 96 h | pEC50 | 10.05 |
| CC1(C)C(=O)NC2=C1C(=O)C(=O)c1ccccc12 | FaDu |  | 72 h | pIC50 | 5.38 |
| COc1ccc(-c2c(-c3ccc(C#N)c(F)c3)nc(N3CCC(N)CC3)n(C)c2=O)cc1F | TF-1a | resazurin | 96 h | pEC50 | 8.10 |
| CC(=O)Nc1cccc(-n2c(=O)n(C3CC3)c(=O)c3c(Nc4ccc(I)cc4F)n(C)c(=O)c(C)c32)c1 | SW-620 | resazurin | 6.25 nM, 72 h | viability | 38.8% |
| CC/C(=C(\c1ccccc1)c1ccc(OCCN(C)C)cc1)c1ccccc1 | CAPAN-1 | ATP luminescence | 72 h | EC90 | 28.4 µM |
| COc1cc(Nc2nccc(-c3cnn4nc(OC)ccc34)n2)cc(C(F)(F)F)c1 | SAOS-2 | ATP luminescence |  | pIC50 | 6.49 |
| Cc1nc(NC(=O)N2CCC[C@H]2C(N)=O)sc1-c1ccnc(C(C)(C)C(F)(F)F)c1 | HCC1954 |  | 5 days | pEC50 | 5.95 |
| Nc1ccn([C@@H]2O[C@H](CO)[C@@H](O)[C@@H]2O)c(=O)n1 | FaDu | CCK-8 | 40 nM, 96 h | inhibition | 50% |
